Screening data: PubChem BioAssay, several laboratories
Shown are actives, neighbours in structure and some others; about 1.8% of the full set was active somewhere.
HTRA1 inhibitor: blocks human HTRA1 serine peptidase; Q92743; recombinant HTRA1, FP-rhodamine activity-based probe, fluorescence polarization; inhibition, % at 5.96 µM; hit rate 0.5% among 340,000; AID 504803; in the data active = inhibition above about 36%;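 note: 0% = enzyme with DMSO and 100% = wells lacking enzyme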
ARNT-TACC3 inh: disrupts binding between human ARNT and TACC3 | Q9Y6A5 | AlphaScreen His-ARNT PAS-B/GST-TACC3 binding, luminescence; TACC3 fragment carries E629A point mutation | inhibition, % at 9.99 µM | hit rate 0.66% among 390,000 | AID 623870;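 active = mean inhibition of replicates at least 50% and at least half of replicates each reaching 50%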;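 note: 0% = complete ARNT plus TACC3 wells and 100% = ARNT alone without TACC3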
TCR CD3 inh: blocks the human TCR-CD3 interaction. hit rate 0.37% among 360,000. TAMRA-labeled TCR probe fluorescence, biochemical. inhibition, % at 9.4 µM; in the data active = inhibition above about 19%;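 note: recombinant mutant TCR 2C K166C tagged with TAMRA read by polarization; 0% = receptor in buffer alone and 100% = receptor with positive control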
SIAE inh: inhibitors of human sialic acid acetylesterase SIAE. Q9HAT2. SIAE FP-Rh probe binding, fluorescence polarization. inhibition, % at 9.66 µM. hit rate 0.69% among 370,000. AID 1053197;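 active = inhibition above a cutoff: mean of compounds within the control limits plus 3 SD of those, cut at about 17% in these data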;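 note: 0% = plate median of compound wells and 100% = probe without SIAE protein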
mABHD4 FP: ABHD4 (mouse) inhibition, primary FP screen. inhibition, % at 8.92 µM. Q8VD66. purified mABHD4, FP-Rh probe fluorescence polarization. hit rate 0.54% among 370,000;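 active = inhibition exceeding the mean over every tested compound plus 3 SD, cut at about 30% in these data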;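 note: 0% = plate median of compound wells and 100% = S159A mutant with DMSO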
Target sequence (Q8VD66 whole entry, looked up): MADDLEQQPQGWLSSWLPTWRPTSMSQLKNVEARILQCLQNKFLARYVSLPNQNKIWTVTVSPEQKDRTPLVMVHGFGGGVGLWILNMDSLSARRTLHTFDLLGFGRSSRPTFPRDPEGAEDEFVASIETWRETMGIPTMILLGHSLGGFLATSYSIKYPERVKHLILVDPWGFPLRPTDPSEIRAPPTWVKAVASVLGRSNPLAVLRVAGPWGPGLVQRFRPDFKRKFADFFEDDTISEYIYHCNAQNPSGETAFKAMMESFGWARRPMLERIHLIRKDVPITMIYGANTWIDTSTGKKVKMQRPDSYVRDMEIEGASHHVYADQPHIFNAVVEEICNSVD
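Assay system: wild-type mouse ABHD4 protein; compound: single nominal dose of 8.92 µM, 0.89% DMSO final; schedule: 45 min + 60 min at 25 °C; measured by: FP readout, ex 525 nm / em 598 nm; evaluation: % inhibition of FP-Rh probe binding versus controls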
* = called active by the depositor; x = no result given; + = active, no number.

SMILES	HTRA1 inhibitor	ARNT-TACC3 inh	TCR CD3 inh	SIAE inh	mABHD4 FP
S=c1[nH]ncn1/N=C/c1cccs1	-4	-1	-4	-2	0
CCOC(=O)N1CCN(C2=C(NS(=O)(=O)c3ccc(NC(C)=O)cc3)C(=O)c3ccccc3C2=O)CC1	6	31*	1	1	11
C=CC1=C(C(=O)O)N2C(=O)[C@@H](NC(=O)/C(=N\O)c3csc(N)n3)[C@H]2SC1 (stereo in doubt)	6	64*	13	7	4
CO[C@@H](CN(C)C(=O)Nc1ccc(Cl)cc1)[C@@H](C)CN(Cc1ccccc1Cl)[C@@H](C)CO	x	6	x	x	x
CC1CCN(C(=O)COc2cccc3c2CCN(Cc2ccccc2)C3=O)CC1	-9	-2	-4	17*	1
O=S(=O)(Nc1cccc2cccnc12)c1ccc(S(=O)(=O)N2CCCC2)cc1	1	67*	-5	1	-6
COc1ccc(C(=O)N/N=C/c2sc3ccccc3c2O)cc1	24	78*	x	x	x
C/C(=N\NC(=O)c1ccc(Br)cc1)C1C(=O)c2ccccc2C1=O	40*	-1	27*	0	36*
C[C@@H]1CN([C@H](C)CO)C(=O)c2cc(NC(=O)Cc3ccccc3)ccc2O[C@H]1CN(C)S(=O)(=O)c1ccc(F)cc1	x	-1	x	x	x
Oc1ccc(/C=N/NC(=S)Nc2cccnc2)cc1O	15	10	24*	7	26
COc1ccc(/C=N\NC(=O)c2ccccc2Br)cc1COc1ccccc1	-26	-8	0	2	-2
Cc1cc(/C=N/NC(=O)C(=O)NCc2ccccn2)c(C)n1-c1cccc(Br)c1	5	x	7	4	-2
C[C@H](CO)N1C[C@H](C)[C@@H](CN(C)C(=O)Nc2cccc3ccccc23)OCCCC[C@H](C)Oc2ccc(NC(=O)Nc3ccc4c(c3)OCO4)cc2C1=O	x	-5	x	x	x
CCOC(=O)C1C2C=CC3(CN(c4ccc(Cl)c(F)c4)C(=O)C13)O2 (stereo unspecified)	3	2	-6	-7	1
O=C(CCN1CCOCC1)N/N=C/c1cc(Br)cc(Br)c1O	13	70*	-2	5	15
Cc1cc([N+](=O)[O-])nn1CC(=O)N/N=C/c1ccccc1O	-4	68*	-7	0	-3
Cc1ccc(NC(=S)/C(C#N)=C2/Nc3ccccc3S2)cc1	1	x	7	4	63*
c1ccc2[nH]c(-c3ccncc3)nc2c1	5	-1	-1	1	7
CSc1nc(C)cc(OCC(=O)N/N=C/c2ccccc2O)n1	-3	49*	-4	-4	4
COc1ccc(N2CCN(C(=O)c3ccccc3N(C)S(=O)(=O)c3ccc(C)cc3)CC2)cc1	0	11	-7	0	-3
COc1ccc(CN(C)C[C@@H]2OCCCC[C@H](C)Oc3ccc(NC(=O)CCC(F)(F)F)cc3C(=O)N([C@@H](C)CO)C[C@H]2C)cc1	x	-13	x	x	x
C[C@@H]1CCCCO[C@@H](CN(C)C(=O)Nc2ccc3c(c2)OCO3)[C@H](C)CN([C@@H](C)CO)C(=O)c2cc(NC(=O)c3ccncc3)ccc2O1	x	11	x	x	x
Cc1ccc(Nc2ncnc3ccccc23)cc1	-9	x	4	-4	4
C[C@H]1CN([C@@H](C)CO)S(=O)(=O)c2ccc(C#CCN(C)C)cc2O[C@H]1CN(C)Cc1cccnc1	x	-7	x	x	x
CCOC(=O)c1cc2c(c(-c3cccc(-c4cccc(OC)c4)c3)n1)[C@@H](CCO)N(S(=O)C(C)(C)C)C2 (stereo partly specified)	x	55*	x	x	x
SMILES	HTRA1 inhibitor	ARNT-TACC3 inh	TCR CD3 inh	SIAE inh	mABHD4 FP
Cc1noc(C)c1NC(=O)Nc1ccc2c(c1)C(=O)N([C@@H](C)CO)C[C@H](C)[C@H](CN(C)C(=O)Nc1ccc(C(F)(F)F)cc1)OCCCC[C@H](C)O2	x	6	x	x	x
COc1ccc(CCNc2nc(=S)[nH]c3cc(OC)c(OC)cc23)cc1OC	1	56*	4	8	2
CC(C)NC(=O)N[C@@H]1CC[C@H](CC(=O)NCc2ccc(Oc3ccccc3)cc2)O[C@@H]1CO	x	-2	x	x	x
CCN(CC)S(=O)(=O)c1cccc(C(=O)N/N=C/c2cc(OC)c(O)c(OC)c2)c1	2	3	1	0	0
CC(=NNC(=S)N1CCN(C2CCCCCC2)CC1)c1ccccn1	19	77*	-1	1	20
COC(=O)C[C@H]1C[C@@H]2c3cc(N(C)C)ccc3O[C@@H]2[C@@H](CO)O1	x	45*	x	x	x
CCOC(=O)c1c(NC(=O)c2ccccc2C(=O)O)sc2c1CCCC2	-2	0	1	-11	-6
CC(C)(C)C(=O)Nc1ccccc1C(=O)NCCCn1ccnc1	5	61*	-4	-2	-7
COc1ccc(C(NC(C)=O)c2ccc3cccnc3c2O)c(OC)c1 (stereo unspecified)	27	64*	x	x	x
Nc1nnnn1CC(=O)N/N=C/c1cc([N+](=O)[O-])ccc1O	-4	67*	3	-5	-3
O=S1(=O)N=C(N(CCO)/N=C/c2ccncc2)c2ccccc21	-2	72*	1	2	-2
COc1ccc(CCN(C)C(=O)c2cnc(C)cn2)cc1OC	0	+	0	-2	2
COC(=O)C[C@@H]1C[C@H]2c3cc(NC(=O)CN(C)C)ccc3O[C@H]2[C@@H](CO)O1	x	-16	x	x	x
Cc1nc2ccccn2c1C(=O)NN=C1CCCC1	0	20*	6	2	2
CC(=O)Nc1ccc2c(c1)C(=O)N(C)[C@@H]1CC[C@@H](CC(=O)NCC3CCCCC3)O[C@H]1CO2	x	-6	x	x	x
CN(C)c1ccc2c(c1)[C@@H]1C[C@@H](CC(=O)NCc3cc(F)ccc3F)O[C@@H](CO)[C@@H]1O2	x	13	x	x	x
C[C@H](NC(=O)[C@@H]1[C@@H](CO)[C@@H]2Cn3c(cccc3=O)[C@@H]2N1C(=O)C1CC1)c1ccccc1	x	1	x	x	x
Cc1c(CCO)c(=O)n(-c2ccccc2)n1S(=O)(=O)c1c(Cl)cc(Cl)cc1Cl	-4	57*	-6	3	-1
Cc1ccc(-n2c(C)c(C)c3c(NCCO)ncnc32)cc1	6	27*	2	6	0
Cc1cc(O)c2c(c1O)C(=O)[C@]13C(=C2O)C(=O)[C@@H]2[C@@H](O)[C@H]1[C@@H]1[C@H](O)[C@H]3C(=O)C3=C(O)c4c(O)cc(C)c(O)c4C(=O)[C@]312	41*	47*	x	x	x
Cc1noc(C)c1NC(=O)Nc1cccc2c1O[C@@H](CN(C)C(=O)Nc1ccc3c(c1)OCO3)[C@H](C)CN([C@H](C)CO)C2=O	x	10	x	x	x
CN(C)c1ccc2c(c1)[C@@H]1C[C@@H](CC(=O)NCc3ccncc3)O[C@H](CO)[C@@H]1O2	x	4	x	x	x
Cc1ccc2nc(-c3ccccn3)c(Nc3ccccc3C)n2c1	16	64*	-3	10	16
CN(C)c1ccc2c(c1)[C@@H]1C[C@@H](CC(=O)NCc3cc(F)ccc3F)O[C@H](CO)[C@@H]1O2	x	+	x	x	x
Cc1cc(C(=O)N/N=C/c2cc([N+](=O)[O-])ccc2O)c2ccccc2n1	-7	76*	8	-10	6
CC(OC(=O)c1ccc(NC(=O)CC#N)cc1)C(=O)Nc1ccc2c(c1)OCCO2 (stereo unspecified)	-24	-2	2	-34	-63
